Assay results as given in ChEMBL document CHEMBL1123879, “Synthesis and antiarrhythmic activity of novel 3-alkyl-1-[omega-[4-[(alkylsulfonyl)amino]phenyl]-omega- hydroxyalkyl]-1H-imidazolium salts and related compounds” (J Med Chem, 1987).

Assays:
Canis familiaris [1] = species: Canis familiaris; experiment: (§1) Concentration that causes 20% increase in functional refractory period (FRP) was determined on isolated canine ventricular muscle fibers; set-up: species or system Canis lupus familiaris, Muscle tissue
In short: (§2)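 Canine right ventricular papillary muscle strips superfused with O2/CO2-gassed saline at 36 ± 0.5 °C. Bipolar electrogram recording. Stimulated at 4× diastolic threshold (2 ms pulses), equilibrated 60 min. FRP measured at 1000 ms cycle length by S2 after every tenth S1 at shortening intervals. Cumulative concentrations; one compound per strip, with vehicle controls. Readout is concentration giving a 20% FRP change, or maximal change; log mean with 90% CI when n > 2.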

Canis familiaris [2] = experiment: In vivo intraduodenal activity in mongrel dogs was assessed by percent change in heart rate at active dose of 30 mg/kg, administered intradermally; format: functional, Canis lupus familiaris; details: in the assay text read “intraduodenally” for “intradermally”
In short: (§3)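 Healthy dogs (8–20 kg) of either sex, pentobarbital 30 mg/kg iv, ventilated, temperature held at 36 ± 0.5 °C. Compound given intraduodenally as suspension in 0.5% tragacanth. HR, BP and FRP measured at 45 min postdose; second dose if FRP/conduction change below 12%. Active dose means FRP change ≥ 12%; HR and BP given as % change, mean ± SEM.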

Canis familiaris [3] = experiment: In vivo antiarrhythmic efficacy in a programmed electrical stimulation (PES) model of mongrel dogs expressed as minimum effect dose (iv) at iv dose range of 0.1-10 mg/kg.; format: functional, Canis lupus familiaris, Heart
In short: (§4)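 Mongrel dogs (8–17 kg) with two-stage LAD occlusion 24 h earlier, anesthetized with thiopental 15 mg/kg and ventilated; open chest. PES induces SVT/VF; two control arrhythmias 30 min apart. Compound given as 10-min iv infusion, PES repeated 20 min later, dose escalated while still inducible; noninducibility counts as effective. HR and BP reported as % change at effective dose, mean ± SEM.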

Canis familiaris [4] = experiment: In vivo intraduodenal activity in mongrel dogs was assessed by percent change in blood pressure at active dose of 30 mg/kg, administered intradermally; format: functional, Canis lupus familiaris, Artery; details: in the assay text read “intraduodenally” for “intradermally”; in short: as §3
Canis familiaris [5] = species: Canis familiaris; experiment: (§5) Concentration that causes 20% increase in ADP95 (action potential duration at 95% repolarization) was determined on isolated canine cardiac Purkinje fibers; format: functional, Canis lupus familiaris, Purkinje fiber
In short: (§6)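 Canine cardiac Purkinje fibres in gassed physiological saline (95% O2–5% CO2, pH 7.35–7.40) at 36 ± 0.5 °C. Paced at 1.0 Hz with 2 ms pulses at twice diastolic threshold. Intracellular microelectrode recording after up to 1 h of stabilisation; 30 min exposure per concentration; one compound per fibre, with vehicle controls. Readout is concentration giving a 20% change in APD95, or maximal APD95 change; log mean with 90% CI when n > 2.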

Canis familiaris [6] = species: Canis familiaris; experiment: Maximum observed change in ADP95 from control value was determined in isolated canine cardiac uM; format: functional, Canis lupus familiaris; in short: as §6
Canis familiaris [7] = species: Canis familiaris; experiment: Maximum observed change in FRP from control was determined in isolated canine ventricular muscle fibers at a concentration of 100 uM; format: functional, Canis lupus familiaris, Muscle tissue; in short: as §2
Canis familiaris [8] = experiment: In vivo antiarrhythmic efficacy in a programmed electrical stimulation (PES) model of mongrel dogs reported as number of animals effective at dose range of 0.1-10 mg/kg.; format: functional, Canis lupus familiaris, Heart; in short: as §4
Canis familiaris [9] = experiment: In vivo antiarrhythmic efficacy in PES model of mongrel dogs expressed as percent change in blood pressure at iv dose range of 0.1-10 mg/kg.; format: functional, Canis lupus familiaris; details: in the assay text read “1.0-10 mg/kg” for “0.1-10 mg/kg”; in short: as §4
Canis familiaris [10] = experiment: In vivo intraduodenal activity in mongrel dogs was assessed by % change in heart rate (10 mg/kg administered intradermally); format: functional, Canis lupus familiaris; details: in the assay text read “intraduodenally” for “intradermally”; in short: as §3
Canis familiaris [11] = species: Canis familiaris; experiment: as §5; format: functional; details: Canis lupus familiaris; Purkinje fiber; in short: as §6
Canis familiaris [12] = experiment: In vivo intraduodenal activity in mongrel dogs was assessed by % change in blood pressure (10 mg/kg administered intradermally); format: functional, Canis lupus familiaris, Artery; details: in the assay text read “intraduodenally” for “intradermally”; in short: as §3
Canis familiaris [13] = species: Canis familiaris; experiment: as §1; details: Canis lupus familiaris; Muscle tissue; in short: as §2
Canis familiaris [14] = experiment: In vivo antiarrhythmic efficacy in a programmed electrical stimulation (PES) model of mongrel dogs expressed as percent change in heart rate at iv dose range of 0.1-10 mg/kg.; format: functional, Canis lupus familiaris; in short: as §4
Canis familiaris [15] = species: Canis familiaris; experiment: Concentration that causes 20% increase in ADP95 (action potential duration at 95% repolarization) was determined on isolated canine cardiac Purkinje fibers at a dose range of 0.01-10 uM; format: functional, Canis lupus familiaris, Purkinje fiber; in short: as §6
Canis familiaris [16] = experiment: In vivo antiarrhythmic efficacy in a programmed electrical stimulation (PES) model of mongrel dogs expressed as percent change in blood pressure at iv dose range of 0.1-10 mg/kg.; format: functional, Canis lupus familiaris; in short: as §4
Canis familiaris [17] = species: Canis familiaris; experiment: Maximum observed change in FRP from control was determined in isolated canine ventricular muscle fibers at a concentration of 10 uM; format: functional, Canis lupus familiaris, Muscle tissue; in short: as §2
Canis familiaris [18] = species: Canis familiaris; experiment: Maximum observed change in FRP from control was determined on isolated canine ventricular muscle fibers at a concentration of 100 uM; format: functional, Canis lupus familiaris, Muscle tissue; in short: as §2
Canis familiaris [19] = experiment: In vivo antiarrhythmic efficacy in a programmed electrical stimulation (PES) model of mongrel dogs reported as number of animals effective at dose range of 0.3-30 mg/kg.; format: functional, Canis lupus familiaris, Heart; in short: as §4
Canis familiaris [20] = species: Canis familiaris; experiment: Concentration that causes 20% increase in ADP95 (action potential duration at 95% repolarization) was determined on isolated canine cardiac Purkinje fibers;range is 11.2-18.6; format: functional, Canis lupus familiaris, Purkinje fiber; in short: as §6
Canis familiaris [21] = species: Canis familiaris; experiment: Concentration that causes 20% increase in functional refractory period (FRP) was determined on isolated canine ventricular muscle fibers;range is 3.7-162; set-up: species or system Canis lupus familiaris, Muscle tissue; in short: as §2
Canis familiaris [22] = experiment: In vivo antiarrhythmic efficacy in a PES model of mongrel dog expressed as percent change in heart rate at iv dose range of 0.1-30 mg/kg.; format: functional, Canis lupus familiaris; in short: as §4
Canis familiaris [23] = experiment: In vivo intraduodenal activity in mongrel dogs was assessed by percent change in blood pressure at active dose of 10 mg/kg, administered intradermally; format: functional, Canis lupus familiaris, Artery; details: in the assay text read “intraduodenally” for “intradermally”; in short: as §3
Canis familiaris [24] = experiment: In vivo intraduodenal activity in mongrel dogs was assessed by percent change in heart rate at active dose of 10 mg/kg, administered intradermally; format: functional, Canis lupus familiaris; details: in the assay text read “intraduodenally” for “intradermally”; in short: as §3
Canis familiaris [25] = experiment: In vivo antiarrhythmic efficacy in a PES model of mongrel dog expressed as percent change in blood pressure at iv dose range of 0.1-30 mg/kg.; format: functional, Canis lupus familiaris; in short: as §4
Canis familiaris [26] = experiment: In vivo antiarrhythmic efficacy in a programmed electrical stimulation (PES) model of mongrel dogs reported as number of animals effective at dose range of 0.1-30 mg/kg.; format: functional, Canis lupus familiaris, Heart; in short: as §4
Canis familiaris [27] = experiment: In vivo antiarrhythmic efficacy in a programmed electrical stimulation (PES) model of mongrel dogs expressed as minimum effect dose (iv) at iv dose range of 0.1-30 mg/kg.; format: functional, Canis lupus familiaris, Heart; in short: as §4
Canis familiaris [28] = species: Canis familiaris; experiment: Concentration that causes 20% increase in ADP95 (action potential duration at 95% repolarization) was determined on isolated canine cardiac Purkinje fibers (0.01-10 uM concentration range); format: functional, Canis lupus familiaris, Purkinje fiber; in short: as §6
Canis familiaris [29] = species: Canis familiaris; experiment: Concentration that causes 20% increase in functional refractory period (FRP) was determined on isolated canine ventricular muscle fibers; NR = never reached; details: Canis lupus familiaris; Muscle tissue; in short: as §2
Canis familiaris [30] = species: Canis familiaris; experiment: Concentration that causes 20% increase in ADP95 (action potential duration at 95% repolarization) was determined on isolated canine cardiac Purkinje fibers at a concentration range 0.01-10 uM; format: functional, Canis lupus familiaris, Purkinje fiber; in short: as §6
Canis familiaris [31] = experiment: In vivo antiarrhythmic efficacy in a programmed electrical stimulation (PES) model of mongrel dogs expressed as percent change in heart rate at iv dose range of 0.3-10 mg/kg.; format: functional, Canis lupus familiaris; in short: as §4
Canis familiaris [32] = experiment: In vivo antiarrhythmic efficacy in a programmed electrical stimulation (PES) model of mongrel dogs expressed as minimum effect dose (iv) at iv dose range of 0.3-10 mg/kg.; format: functional, Canis lupus familiaris, Heart; in short: as §4
Canis familiaris [33] = experiment: In vivo antiarrhythmic efficacy in a programmed electrical stimulation (PES) model of mongrel dogs expressed as percent change in blood pressure at iv dose range of 0.3-10 mg/kg.; format: functional, Canis lupus familiaris; in short: as §4
Canis familiaris [34] = experiment: In vivo antiarrhythmic efficacy in a programmed electrical stimulation (PES) model of mongrel dogs reported as number of animals effective at dose range of 0.3-10 mg/kg.; format: functional, Canis lupus familiaris, Heart; in short: as §4
[35] = biological target: Adrenergic receptor beta (Canis familiaris); experiment: Concentration effective against displacing [3H]dihydroalprenolol from beta adrenergic receptor from canine ventricular tissue

SMILES | Activity (Canis familiaris [1]) [µM] | Activity (Canis familiaris [5]) [µM] | Max delta APD95 (Canis familiaris [6]) [%] | Max delta FRP (Canis familiaris [7]) [%] | Heart rate (Canis familiaris [10]) [%] | Blood pressure (Canis familiaris [12]) [%] | further results
C[n+]1ccn(CCc2ccc(NS(C)(=O)=O)cc2)c1.[I-] | 10 | 2.6 | 45 | 24 | – | – | Heart rate (Canis familiaris [2]): -13%; Min effective dose (Canis familiaris [3]): 6.5; Blood pressure (Canis familiaris [4]): 3%; No. effective (Canis familiaris [8]): 2; Blood pressure (Canis familiaris [9]): 13%
Cc1c(C)[n+](C)c(C)n1CC(O)c1ccc(NS(C)(=O)=O)cc1.[Cl-] (stereo unspecified) | 2.5 | – | 13 | 29 | -12 | 19 | Activity (Canis familiaris [11]): Not recorded
CCCCCCC[N+](CC)(CC)CCCCc1ccc(Cl)cc1.O=P([O-])(O)O [CLOFILIUM PHOSPHATE] | – | – | 39 | 7 | -18 | -4 | Activity (Canis familiaris [13]): Not recorded; Heart rate (Canis familiaris [14]): -12%; Activity (Canis familiaris [15]): 0.26 µM; Min effective dose (Canis familiaris [3]): 0.63; Blood pressure (Canis familiaris [16]): 2%; No. effective (Canis familiaris [8]): 7
Cc1n(CC(O)c2ccc(NS(C)(=O)=O)cc2)cc[n+]1C.[Cl-] (stereo unspecified) | 0.2 | 0.8 | 51 | – | -20 | 3 | Max delta FRP (Canis familiaris [17]): 44%; Max delta FRP (Canis familiaris [18]): 56%; No. effective (Canis familiaris [19]): 0
C[n+]1ccn(CC(=O)c2ccc(NS(=O)(=O)C(F)(F)F)cc2)c1 | – | – | – | – | – | – | Activity (Canis familiaris [13]): Not recorded; Activity (Canis familiaris [11]): Not recorded; Max delta APD95 (Canis familiaris [6]; Canis lupus familiaris): Minimal effects; Max delta FRP (Canis familiaris [7]; Canis lupus familiaris, Muscle tissue): Minimal effects
CC(C)NCC(O)c1ccc(NS(C)(=O)=O)cc1.Cl (stereo unspecified) [SOTALOL HYDROCHLORIDE] | – | – | 48 | 23 | – | – | Activity (Canis familiaris [20]): 14.4 µM; Activity (Canis familiaris [21]): 24.7 µM; Change (Canis familiaris [22]): -23%; Change (Canis familiaris [23]): 8%; Change (Canis familiaris [24]): -11%; Change (Canis familiaris [25]): -23%; No. of animals (Canis familiaris [26]): 3; Mean effective dose (Canis familiaris [27]): 1.4
C[n+]1ccn(CC(=O)c2ccc(NS(C)(=O)=O)cc2)c1.[Cl-] | – | – | 38 | 15 | – | – | Activity (Canis familiaris [28]): 2.3 µM; Activity (Canis familiaris [29]): Not recorded; Heart rate (Canis familiaris [2]): -19%; Blood pressure (Canis familiaris [4]): 3%; No. effective (Canis familiaris [19]): 0
CCCCCCC[n+]1ccn(CC(O)c2ccc(NS(C)(=O)=O)cc2)c1.O=P([O-])(O)O (stereo unspecified) | 9 | 2.8 | 50 | 24 | -10 | 6 | –
CCCCCCC[n+]1ccn(CC(=O)c2ccc(NS(C)(=O)=O)cc2)c1.[Br-] | – | – | 21 | 14 | – | – | Activity (Canis familiaris [13]): Not recorded; Activity (Canis familiaris [30]): 9 µM
C[n+]1ccn(CCC(=O)c2ccc(NS(C)(=O)=O)cc2)c1.[Cl-] | 17.8 | 38.3 | 26 | 29 | -2 | 6 | –
C[n+]1ccn(CC(O)c2ccc(NS(C)(=O)=O)cc2)c1.[Cl-] (stereo unspecified) | 5.9 | 1.6 | 50 | 31 | -10 | 5 | Heart rate (Canis familiaris [31]): -23%; Min effective dose (Canis familiaris [32]): 6.5; Blood pressure (Canis familiaris [33]): 0%; No. effective (Canis familiaris [34]): 2; IC50 [35]: 2350 µM
